High-throughput results (PubChem BioAssay)
Rows were chosen to be rich in hits. Some 1.6% of all compounds tested hit in one or more screens of this group.
PKA-R1A act: activators of PKA-R1A complex; P00514+P68181; PKA-R1A dissociation, Cy5-IP20 fluorescence polarization; scaled: DMSO 0%, 113 µM cGMP 100%; activation, % at 11.4 µM; hit rate 0.083% among 340,000; AID 504707;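 active means percent activation above the mean of all tested compounds plus 3 SD, cut at about 19% in these data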;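 further: higher means more PKAc released from R1A so a rise in polarization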
Rpn11 block: Rpn11 (human) deubiquitinase inhibition; AID 588493; hit rate 0.59% among 360,000; O00487; calls only at 20 µM; human 26S proteasome, Ub4-pepOG fluorescence polarization; 20S core pre-blocked with epoxomicin;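 active means inhibition at 20 µM, scaled to each plate's controls, above about 33%, limit read from the data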
TPT1 inhibitor: inhibitors of Candida albicans tRNA 2'-phosphotransferase TPT1. hit rate 0.81% among 300,000. inhibition, % at 5 µM. recombinant caTPT1, FP RNA substrate dephosphorylation. AID 1962;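 active means inhibition above the mean of all tested compounds plus 3 SD, set per screening campaign, cut at about 24% in these data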;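 further: plate controls were DMSO alone for no effect and ferristatin control at 100 nM for full effect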
CSN deneddyl inh: blocks human CSN-mediated cullin deneddylation; Q92905; Purified CSN, SCF-Nedd8-OG deneddylation, fluorescence polarization; inhibition, % at 12.5 µM; hit rate 0.38% among 360,000; AID 651999;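 active means pattern-corrected inhibition above about 35%, with an unprinted fluorescence ratio check between 0.5 and 1.5, limit read from the data, passing the limit was not always enough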;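 further: 0% = enzyme with substrate and 100% = substrate without enzyme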
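Detection – fluorescence polarization · System – HEK293T-derived human Csn5 enzyme · Controls – substrate-only high control, full reaction low control · Timing – 90 min, room temperature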
HNF4A DNA FP: change in binding of human HNF4 alpha to DNA; activity change, % at 10 µM; HNF4a-FITC DNA binding, fluorescence polarization, 1 h; hit rate 0.3% among 360,000; in the data active means activity change above about 30%, passing the limit was not always enough
PKA-R2B activ: activates the human PKA-R2B holoenzyme complex. P22694+P31323. PKA-R2B holoenzyme dissociation, Cy5-IP20 fluorescence polarization; R2B truncated from residue 108, S112A mutant; 0% DMSO only, 100% 113 µM cGMP. activation, % at 11.4 µM. hit rate 0.079% among 340,000. AID 504700;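 active means activation above a cutoff set at the mean over all compounds plus 3 SD, cut at about 18% in these data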;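 further: higher means more holoenzyme dissociation and a rise in polarization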
Rpn11 inh conf: Rpn11 inhibition confirmation, single concentration | hit rate 29% among 1,900 | AID 602318 | purified human 26S proteasome, Ub4-pepOG fluorescence polarization; proteasome pretreated with epoxomicin | shares compounds with Rpn11 block | inhibition, % at 20 µM
MMP-2 counter: counter-screen for RPN11 inhibitors: inhibition of human MMP-2; recombinant MMP-2, FRET peptide cleavage fluorescence; shares compounds with Rpn11 block; hit rate 4% among 1,900; inhibition, % at 20 µM; AID 602330;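 further: human MMP-2 activated beforehand with APMA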
Target sequence (P08253 whole entry, looked up): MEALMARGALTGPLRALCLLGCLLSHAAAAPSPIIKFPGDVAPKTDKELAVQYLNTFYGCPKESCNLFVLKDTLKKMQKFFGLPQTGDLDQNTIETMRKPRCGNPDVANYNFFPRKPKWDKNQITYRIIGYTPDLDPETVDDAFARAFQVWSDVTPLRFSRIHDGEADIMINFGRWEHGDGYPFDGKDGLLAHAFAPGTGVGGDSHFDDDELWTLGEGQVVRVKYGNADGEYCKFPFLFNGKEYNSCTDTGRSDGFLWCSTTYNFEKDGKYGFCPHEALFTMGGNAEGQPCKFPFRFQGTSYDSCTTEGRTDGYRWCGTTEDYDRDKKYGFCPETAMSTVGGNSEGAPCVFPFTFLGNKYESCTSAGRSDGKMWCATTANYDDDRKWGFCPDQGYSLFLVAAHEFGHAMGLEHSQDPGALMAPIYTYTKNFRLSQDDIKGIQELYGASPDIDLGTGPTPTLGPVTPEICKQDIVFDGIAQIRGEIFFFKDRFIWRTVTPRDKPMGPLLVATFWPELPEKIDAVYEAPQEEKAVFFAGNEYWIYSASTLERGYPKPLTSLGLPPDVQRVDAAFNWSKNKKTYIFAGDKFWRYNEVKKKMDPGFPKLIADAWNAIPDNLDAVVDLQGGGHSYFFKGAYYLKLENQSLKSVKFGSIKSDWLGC
Thrombin inh: thrombin (bovine) inhibition counter-screen. shares compounds with Rpn11 block. bovine thrombin cleavage of Ub4-pepOG, fluorescence polarization. inhibition, % at 20 µM. hit rate 13% among 1,900. AID 602333;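 active means mean inhibition at least 40% at 20 µM, or signal 3 deviations below plate average, so some actives read negative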;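 further: plate controls were thrombin with DMSO for no effect and buffer wells lacking thrombin for full effect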
Numbers without * were called inactive; i = inactive; . = no result given; + = active, no number. Unless noted, no stated cut-off is given here; in the data, active means inhibition above about 40%; inactive means the rest.

SMILES	PKA-R1A act	Rpn11 block	TPT1 inhibitor	CSN deneddyl inh	HNF4A DNA FP	PKA-R2B activ	Rpn11 inh conf	MMP-2 counter	Thrombin inh
COc1ccc2cc(C(=O)C3CCCN(Cc4cnc(N5CCOCC5)s4)C3)ccc2c1 (stereo unspecified)	-10	+	-5	1	0	-6	0	-20	6
O=C(N/N=C\c1ccc(-c2ccc([N+](=O)[O-])cc2)o1)C1COc2ccccc2O1 (stereo unspecified)	2	+	22	-12	10	2	46*	5	-23
Cc1cccc(NC(=O)CCNC(=O)c2ccc(Br)cc2)c1	-5	i	-1	0	0	3	.	.	.
COc1cc(OC)c(CN2CCC(Cc3ccccc3)CC2)cc1Br	3	i	1	-2	-3	-1	.	.	.
O=C(O)CN1C(=O)/C(=C\c2cccc(OC(=O)c3ccco3)c2)SC1=S	2	i	-2	-5	12	8	.	.	.
CCOc1cc(/C=C2\SC(N)=NC2=O)ccc1O	0	+	10	13	6	2	22	7	12
O=C1/C(=C/c2ccc([N+](=O)[O-])cc2)Oc2cc(O)ccc21	10	i	.	7	6	6	.	.	.
CC(C)(C)OC(=O)N1CCCC(C(=O)Nc2cccc(C(=O)N3CCCC3)c2)C1 (stereo unspecified)	-3	i	.	-1	1	-4	.	.	.
CC1(C)Cc2c(C#N)c(NCCCO)nc(-c3ccccc3)c2CO1	-1	+	-5	0	28*	-14	-10	-26	-14
O=C(CSc1nnc(SCc2ccc(Cl)cc2)s1)N/N=C/c1c[nH]c2ccccc12	-12	+	-1	35	112*	-9	68*	20	-3
CCCCCCCCCCCCCCCC(O)C[N+](C)(C)CCO (stereo unspecified)	-12	+	.	3	7	-5	77*	12	-18
C[C@@H](NC(=O)c1ncn2c1c(=O)[nH]c1ccc(Br)cc12)c1ccccc1	-3	+	.	12	24	7	4	2	-3
COc1ccccc1C(=O)Nc1nnc(SCC(=O)Nc2ccc3c(c2)oc2ccccc23)s1	-9	+	7	3	12	-11	23	-24	-2
O=C(CCc1ccccc1)NC(NC(=S)Nc1ccc(Cl)cc1)C(Cl)(Cl)Cl (stereo unspecified)	-5	i	-8	3	0	-14	.	.	.
CCOC1=C/C(=C/c2c(N)n3nc(CC(=O)N4CCCCC4)sc3nc2=O)C=CC1=O	-11	+	10	24	11	-5	44*	3	38
CN(C)S(=O)(=O)c1ccc(NC=O)cc1	-11	i	0	-6	0	-9	.	.	.
CCN1CCN(Cc2ccc(NC(=O)c3ccc(C)c(NC(=O)c4csc(-c5ccncc5)n4)c3)cc2C(F)(F)F)CC1	2	+	-2	3	6	0	39	-12	-7
Cc1ccc(NC(=O)c2ccc(C)cc2)cc1	8	i	0	-1	1	6	.	.	.
N#CCC(=O)N/N=C/c1ccccc1Cl	8	+	-3	-7	3	-1	-15	13	-13
Cc1ccc(O)c(C(=O)c2cnn(C(=O)COc3ccc(Cl)cc3)c2)c1	-3	+	1	-3	-1	1	1	-28	-11
CC1(C)CC(=O)C(N=Nc2ccc(-c3ccccc3)cc2)=C(O)C1	-5	+	8	24	33	-13	24	-27	-12
CCOC(=O)C1=C(C)N=c2sc(=Cc3cc(Cl)c(OCC(=O)O)c(OC)c3)c(=O)n2C1c1ccccc1Cl (stereo unspecified)	.	+	.	24	13	.	34	-20	65*
CCN(CC)c1ccc(NC(=O)CSc2nc3nc(C)cc(C)c3c(=O)[nH]2)cc1	-9	i	-2	-2	2	1	.	.	.
COC(=O)C(C)N1C(=O)S/C(=C\c2cc(C)n(-c3ccccn3)c2C)C1=O (stereo unspecified)	-8	+	-1	1	15	-3	1	-25	1
Cc1ccc(NC(=O)C2CCCN2C(=O)Oc2ccccc2)cc1 (stereo unspecified)	1	i	0	-1	-1	3	.	.	.
SMILES	PKA-R1A act	Rpn11 block	TPT1 inhibitor	CSN deneddyl inh	HNF4A DNA FP	PKA-R2B activ	Rpn11 inh conf	MMP-2 counter	Thrombin inh
O=c1cc(CN2CCCCC2)c2ccccc2o1	.	i	.	7	0	.	.	.	.
COc1cc(-c2noc(CCC(=O)Nc3cccnc3)n2)cc(OC)c1OC	3	+	3	-1	7	6	-7	-6	-8
Cc1ccc(NC(=O)c2cccc3c2C(=O)N(C2CCCCC2)C3)c(Cl)c1	3	i	-2	-1	-1	-3	.	.	.
CCc1ccc(O)c(N=Cc2cccc(C)c2O)c1	-5	+	3	10	19	-2	43*	-22	18
O=C(NCc1nnc(SCC(=O)N2CCCc3ccccc32)o1)c1c(F)cccc1Cl	-15	i	1	4	3	-6	.	.	.
COCCNC(=O)CN(CC1CCCO1)C(=O)CCC(=O)Nc1ccccn1 (stereo unspecified)	-5	+	-5	-5	-2	-3	-13	-30	-21
COc1ccccc1C(=O)N/C(N)=N/c1nc2ccccc2o1	-12	+	14	14	18	-16	51*	-38	8
CC(C)S(=O)(=O)C1=NSC2=NC(=O)/C(=C\c3ccc(-c4ccccc4)o3)C(=N)N21	0	+	12	11	25	-8	36	14	20
O=C(NNc1cccc(Cl)n1)Nc1ccccc1Cl	-3	i	-1	-5	2	7	.	.	.
COc1ccc(CCNC(=O)CN(C2CCCCC2)S(C)(=O)=O)cc1	10	+	-4	-3	-3	-2	-5	-31	-5
CN1CCCC(OC(=O)c2ccc(C(C)(C)C)cc2)C1 (stereo unspecified)	3	i	2	-2	-2	11	.	.	.
CC(C)Nc1nc(NC(C)C)nc(Oc2ccc(=O)n(C)n2)n1	-2	i	-4	5	2	-8	.	.	.
Cc1cccc2cc(C#N)c(SCC(=O)Nc3ccccc3N3CCOCC3)nc12	5	+	10	6	3	-8	14	-44	-20
COc1ccc(C2CC(c3ccccc3)=NN2C(=O)COC(=O)c2ccc(Cl)nc2)cc1 (stereo unspecified)	-6	+	-1	0	-2	0	8	-33	-34
